Data from ChEMBL document CHEMBL4680064, “Natural product inspired optimization of a selective TRPV6 calcium channel inhibitor” (RSC Med Chem, 2020).

Key:
[1] = target: Kappa-type opioid receptor (Homo sapiens, UniProt P41145); experiment: Inhibition of human kappa-opioid receptor at 10 uM
[2] = Inhibition of SOCE in human MDA-MB-231 cells at 5 uM pretreated for 20 mins followed by Tg addition for 10 mins followed by CaCl2 addition by FLIPR assay; type: cell-based; conditions: mda-mb-231, 0.5 h, time 30 min
How it was run: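 MDA-MB-231 cells at 6 x 10⁴ cells/well in phenol-red-free RPMI with 10% FBS, assayed 16 h later. Loaded in nominally Ca²⁺-free buffer with calcium-5 for 40 min at 37 °C. Compound, with GSK-7975A as reference, given for 20 min. After a 50 s baseline, thapsigargin was added and followed for 10 min, then CaCl2 was added. SOCE taken as AUC of the Ca²⁺ entry trace.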

D(4) dopamine receptor = target: T1, D(4) dopamine receptor (Homo sapiens, UniProt P21917); experiment: Inhibition of human dopamine D4.4 receptor at 10 uM
T1 sequence (P21917 whole entry): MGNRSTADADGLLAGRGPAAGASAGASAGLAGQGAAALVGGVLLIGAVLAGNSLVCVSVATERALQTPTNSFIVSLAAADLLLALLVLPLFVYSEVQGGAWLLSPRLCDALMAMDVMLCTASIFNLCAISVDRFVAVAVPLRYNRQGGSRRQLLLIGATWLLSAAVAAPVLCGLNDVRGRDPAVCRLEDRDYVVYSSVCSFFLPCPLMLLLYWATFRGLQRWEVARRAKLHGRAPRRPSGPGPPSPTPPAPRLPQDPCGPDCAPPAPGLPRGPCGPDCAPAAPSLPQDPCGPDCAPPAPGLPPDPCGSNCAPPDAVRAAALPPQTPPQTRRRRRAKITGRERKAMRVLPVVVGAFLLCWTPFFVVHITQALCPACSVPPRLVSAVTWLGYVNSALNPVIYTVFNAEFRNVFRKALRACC

Mu-type opioid receptor = Mu-type opioid receptor (Homo sapiens, UniProt P35372); experiment: Inhibition of human mu-opioid receptor at 10 uM
D(2) dopamine receptor = D(2) dopamine receptor (Homo sapiens, UniProt P14416); experiment: Inhibition of human dopamine D2S receptor at 10 uM

Measured: inhibition (INH)

Mu-type opioid receptor, sequence (P35372 whole entry): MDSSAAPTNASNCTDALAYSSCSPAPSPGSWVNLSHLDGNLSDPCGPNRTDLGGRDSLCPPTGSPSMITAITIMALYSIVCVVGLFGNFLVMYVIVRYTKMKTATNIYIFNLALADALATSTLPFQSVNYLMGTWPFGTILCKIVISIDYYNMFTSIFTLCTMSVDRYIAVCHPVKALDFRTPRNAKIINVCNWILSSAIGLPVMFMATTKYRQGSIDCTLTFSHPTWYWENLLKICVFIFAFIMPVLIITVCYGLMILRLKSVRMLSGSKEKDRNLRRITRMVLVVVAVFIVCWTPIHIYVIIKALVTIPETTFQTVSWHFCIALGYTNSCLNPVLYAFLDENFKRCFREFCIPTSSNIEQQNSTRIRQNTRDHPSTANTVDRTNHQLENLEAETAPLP
D(2) dopamine receptor, sequence (P14416 whole entry): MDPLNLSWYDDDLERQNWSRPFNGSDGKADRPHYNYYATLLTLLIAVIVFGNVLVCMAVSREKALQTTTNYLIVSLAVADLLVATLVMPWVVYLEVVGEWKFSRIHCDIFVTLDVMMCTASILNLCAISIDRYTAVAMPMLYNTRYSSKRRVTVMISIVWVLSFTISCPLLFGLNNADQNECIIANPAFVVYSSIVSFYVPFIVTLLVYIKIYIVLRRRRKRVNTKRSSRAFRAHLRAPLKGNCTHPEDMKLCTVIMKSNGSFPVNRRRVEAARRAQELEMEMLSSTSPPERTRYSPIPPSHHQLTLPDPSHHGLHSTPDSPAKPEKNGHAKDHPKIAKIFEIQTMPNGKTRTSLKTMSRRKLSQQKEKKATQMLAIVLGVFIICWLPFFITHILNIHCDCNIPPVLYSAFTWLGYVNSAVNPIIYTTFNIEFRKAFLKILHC
Kappa-type opioid receptor, sequence (P41145 whole entry): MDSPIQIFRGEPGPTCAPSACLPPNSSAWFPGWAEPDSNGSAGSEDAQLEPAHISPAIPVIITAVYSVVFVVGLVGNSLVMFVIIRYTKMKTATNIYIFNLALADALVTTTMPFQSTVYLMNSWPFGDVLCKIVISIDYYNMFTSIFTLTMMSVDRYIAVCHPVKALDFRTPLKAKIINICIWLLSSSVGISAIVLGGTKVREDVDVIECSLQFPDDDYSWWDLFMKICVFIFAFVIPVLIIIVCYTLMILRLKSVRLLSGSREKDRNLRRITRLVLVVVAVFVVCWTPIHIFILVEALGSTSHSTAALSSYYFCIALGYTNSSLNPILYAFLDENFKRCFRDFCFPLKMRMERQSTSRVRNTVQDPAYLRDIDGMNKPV

O=c1ccc(CN2CCN([C@H]3CC[C@@](O)(c4cccc(C(F)(F)F)c4)CC3)CC2)c[nH]1
Not Active: all assays above
